The values that follow come from ChEMBL document CHEMBL3576834, “Antipodal crambescin A2 homologues from the marine sponge Pseudaxinella reticulata. Antifungal structure-activity relationships” (2015).

≈ marks a conversion by molar mass, not a printed value.

One assay concerns Candida albicans. Kind of assay: Antifungal activity against Candida albicans ATCC 14503 after 48 hrs by microbroth dilution method. To be noted: ATCC 14503, 48 h. The assay is classed as functional. An outline of the steps: (§1)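 Microbroth dilution in Antibiotic Medium #3. Test agent in DMSO serially diluted 2-fold across 12 wells. Overnight yeast cultures diluted to OD 0.01−0.02 and added to the wells, final volume 200 μL. Incubated at 35 °C for 48 h, then growth read as OD at 600 nm.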

The next assay relates to Cryptococcus gattii. Kind of assay: Antifungal activity against Cryptococcus neoformans var. gattii after 48 hrs by microbroth dilution method. The assay is classed as functional, Cryptococcus bacillisporus. An outline of the steps:
as §1

A further assay relates to Staphylococcus aureus. Kind of assay: Antibacterial activity against Staphylococcus aureus at 80 ug by disk diffusion method. The class given is functional. To be noted: read-out: IZ. Background: A growth-free zone around the sample is the usual read-out of agar diffusion tests.
The subject of another assay is Nakaseomyces glabratus. Kind of assay: Antifungal activity against Candida glabrata after 48 hrs by microbroth dilution method. The assay is classed as functional. The essentials:
as §1
Background: In broth dilution the organism is exposed to a series of concentrations in liquid medium.

In another assay the test system is Pichia kudriavzevii. Kind of assay: Antifungal activity against Candida krusei after 48 hrs by microbroth dilution method. The assay is classed as functional. The essentials: as §1

As usually defined, the MIC50 is an inhibitory concentration at the 50% level, which refers to growth in some studies and to a panel of isolates in others. As a reminder, the MIC90 is an inhibitory concentration at the 90% level, which refers to growth in some studies and to a panel of isolates in others. The low end stands for higher susceptibility, the high end for lower susceptibility.

Regarding `CCCCCCCC[C@H]1NC(=N)N2CCCC2=C1C(=O)OCCCCNC(=N)N`, in the assay on Candida albicans, the MIC50 was 14 µM (≈ 5.69 µg/mL) and the MIC90 was 26 µM (≈ 10.6 µg/mL). In the assay on Cryptococcus gattii, this compound returned an MIC50 of 0.85 µM (≈ 0.346 µg/mL) and an MIC90 of 2.2 µM (≈ 0.894 µg/mL).

For the compound `CCCCC[C@H]1NC(=N)N2CCCC2=C1C(=O)OCCCCNC(=N)N`, the MIC50 was determined as 39 µM (≈ 14.2 µg/mL) in the assay on Candida albicans, 17 µM (≈ 6.2 µg/mL) with Nakaseomyces glabratus, 2.5 µM (≈ 0.911 µg/mL) with Cryptococcus gattii and 34 µM (≈ 12.4 µg/mL) against Pichia kudriavzevii. Also, the MIC90 with Candida albicans is 49 µM (≈ 17.9 µg/mL); against Nakaseomyces glabratus it was 41 µM (≈ 14.9 µg/mL); against Cryptococcus gattii it was 4.9 µM (≈ 1.79 µg/mL); in the assay on Pichia kudriavzevii it was 59 µM (≈ 21.5 µg/mL). Moreover, the zone of inhibition at 80 µg/disc in the assay with Staphylococcus aureus turned out to be 8 mm.

In the assay on Candida albicans, `CCCCCCC[C@H]1NC(=N)N2CCCC2=C1C(=O)OCCCCNC(=N)N` came in with an MIC50 of 22 µM (≈ 8.64 µg/mL) and an MIC90 of 32 µM (≈ 12.6 µg/mL). Moreover, in the assay on Cryptococcus gattii, the MIC50 is 1.2 µM (≈ 0.471 µg/mL) and the MIC90 was found to be 2.3 µM (≈ 0.903 µg/mL).

In the case of `CCCCCCCCC[C@H]1NC(=N)N2CCCC2=C1C(=O)OCCCCNC(=N)N`, the MIC50 is 11 µM (≈ 4.63 µg/mL) with Candida albicans, 6.1 µM (≈ 2.57 µg/mL) in the assay on Nakaseomyces glabratus, 1.1 µM (≈ 0.463 µg/mL) with Cryptococcus gattii and 11 µM (≈ 4.63 µg/mL) in the assay with Pichia kudriavzevii. Besides, the MIC90 with Candida albicans was determined as 22 µM (≈ 9.25 µg/mL); against Nakaseomyces glabratus it was 27 µM (≈ 11.4 µg/mL); against Cryptococcus gattii, 2.6 µM (≈ 1.09 µg/mL); in the assay with Pichia kudriavzevii it was 24 µM (≈ 10.1 µg/mL).

On to `C[C@@H]1[C@H](O)[C@@H](C)/C=C/C=C/C=C/C=C/C=C/C=C/C=C/[C@H](O[C@@H]2O[C@H](C)[C@@H](O)[C@H](N)[C@@H]2O)C[C@@H]2O[C@](O)(C[C@@H](O)C[C@@H](O)[C@H](O)CC[C@@H](O)C[C@@H](O)CC(=O)O[C@H]1C)C[C@H](O)[C@H]2C(=O)O` [AMPHOTERICIN B], for which the MIC50 came out at 0.037 µM (≈ 0.0342 µg/mL) against Candida albicans, 0.098 µM (≈ 0.0906 µg/mL) in the assay with Nakaseomyces glabratus, 0.055 µM (≈ 0.0508 µg/mL) with Cryptococcus gattii and 0.17 µM (≈ 0.157 µg/mL) in the assay on Pichia kudriavzevii. Besides, the MIC90 with Candida albicans was 0.29 µM (≈ 0.268 µg/mL); with Nakaseomyces glabratus, 0.25 µM (≈ 0.231 µg/mL); against Cryptococcus gattii, 0.12 µM (≈ 0.111 µg/mL); in the assay on Pichia kudriavzevii it was 0.23 µM (≈ 0.213 µg/mL).
